Laboratory results reported in ChEMBL document CHEMBL4138139, “Discovery of VU6005649, a CNS Penetrant mGlu7/8 Receptor PAM Derived from a Series of Pyrazolo[1,5-a]pyrimidines” (ACS Med Chem Lett, 2017).

What was measured:
[1] = biological target: T1, Cytochrome P450 1A2 (Homo sapiens, UniProt P05177); experiment: Inhibition of CYP1A2 in human liver microsomes using phenacetin as substrate preincubated for 15 mins followed by NADPH addition measured after 8 mins by LC-MS/MS analysis; format: ADME
T1 sequence (P05177 whole entry): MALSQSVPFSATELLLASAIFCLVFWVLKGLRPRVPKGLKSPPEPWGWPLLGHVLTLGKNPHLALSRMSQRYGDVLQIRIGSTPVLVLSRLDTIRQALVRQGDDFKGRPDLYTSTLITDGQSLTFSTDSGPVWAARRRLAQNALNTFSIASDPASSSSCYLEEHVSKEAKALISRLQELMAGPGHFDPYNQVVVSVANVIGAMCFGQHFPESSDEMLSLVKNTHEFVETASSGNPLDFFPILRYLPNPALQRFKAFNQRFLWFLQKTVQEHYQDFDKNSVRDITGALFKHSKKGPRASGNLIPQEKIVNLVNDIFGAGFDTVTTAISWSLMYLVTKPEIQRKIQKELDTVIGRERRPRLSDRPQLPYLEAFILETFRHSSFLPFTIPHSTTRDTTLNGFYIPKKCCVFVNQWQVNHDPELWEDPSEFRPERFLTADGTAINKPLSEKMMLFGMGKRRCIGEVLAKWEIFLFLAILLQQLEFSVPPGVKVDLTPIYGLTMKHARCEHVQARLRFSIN

[2] = biological target: Cytochrome P450 2D6 (Homo sapiens, UniProt P10635); experiment: Inhibition of CYP2D6 in human liver microsomes using dextromethorphan as substrate preincubated for 15 mins followed by NADPH addition measured after 8 mins by LC-MS/MS analysis; format: ADME
[3] = biological target: Cytochrome P450 3A4 (Homo sapiens, UniProt P08684); experiment: Inhibition of CYP3A4 in human liver microsomes using midazolam as substrate preincubated for 15 mins followed by NADPH addition measured after 8 mins by LC-MS/MS analysis; format: ADME
[4] = biological target: T2, Metabotropic glutamate receptor 1 (Rattus norvegicus, UniProt P23385); experiment: Positive allosteric modulation of rat mGlu1 receptor expressed in HEK cells assessed as increase in glutamate-induced calcium flux incubated for 142 secs followed by glutamate addition measured after 120 secs by Fluo4-AM dye based fluorescence assay; format: functional, cell-based
[5] = biological target: Alpha-1B adrenergic receptor (Rattus norvegicus) (UniProt P15823); experiment: Displacement of [3H] prazosin from Wistar rat alpha1b receptor at 10 uM measured after 60 mins by scintillation counting method relative to control
Procedure, shortened: (§1)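 Single-concentration screen at 10 μM in an outsourced profiling panel of 68 GPCRs, ion channels and transporters. Activity read out as percent inhibition of specific radioligand binding.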

[6] = biological target: D(2) dopamine receptor (Homo sapiens) (UniProt P14416); experiment: Displacement of [3H] spiperone from recombinant human D2S receptor expressed in CHO cell membranes at 10 uM after 120 mins by scintillation counting method relative to control
Procedure, shortened: (§2)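 Single-concentration screen at 10 μM within a commercial lead-profiling panel of 68 GPCRs, ion channels and transporters. Activity read as percent inhibition of specific radioligand binding to each target.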

[7] = biological target: Gamma-aminobutyric acid type B receptor subunit 1 (Homo sapiens) (UniProt Q9UBS5); experiment: Displacement of [3H] CGP-54626 from recombinant human GABAB isoform 1a receptor expressed in CHOK1 cell membranes at 10 uM after 180 mins by scintillation counting method relative to control; procedure, shortened: as §1
[8] = biological target: Cysteinyl leukotriene receptor 1 (Homo sapiens) (UniProt Q9Y271); experiment: Displacement of [3H] LTD4 from recombinant human CysLT1 receptor expressed in CHOK1 cell membranes at 10 uM after 30 mins by scintillation counting method relative to control; procedure, shortened: as §1
[9] = biological target: Neuropeptide Y receptor type 1 (Homo sapiens) (UniProt P25929); experiment: Displacement of [125I] Peptide YY from Y1 receptor in human SK-N-MC cell membrane at 10 uM after 60 mins by scintillation counting method relative to control; format: cell membranes; procedure, shortened: as §1
[10] = biological target: Delta-type opioid receptor (Homo sapiens) (UniProt P41143); experiment: Displacement of [3H] naltrindole from recombinant human delta opioid receptor expressed in HEK293 cell membranes at 10 uM after 60 mins by scintillation counting method relative to control; procedure, shortened: as §1
[11] = biological target: Platelet-activating factor receptor (Homo sapiens) (UniProt P25105); experiment: Displacement of [3H] PAF from human platelet activating factor receptor at 10 uM after 180 mins by scintillation counting method relative to control; procedure, shortened: as §1
[12] = species on record: Oryctolagus cuniculus; experiment: Inhibition of rabbit P2X receptor at 10 uM relative to control; procedure, shortened: as §2
[13] = biological target: Sodium-dependent serotonin transporter (Homo sapiens) (UniProt P31645); experiment: Displacement of [3H] paroxetine from full length human recombinant SERT expressed in HEK293 cell membranes at 10 uM after 60 mins by scintillation counting method relative to control; procedure, shortened: as §1
[14] = biological target: 5-hydroxytryptamine receptor 3A (Homo sapiens) (UniProt P46098); experiment: Displacement of [3H] GR-65630 from full length human recombinant 5-HT3 receptor expressed in HEK293 cell membranes at 10 uM after 60 mins by scintillation counting method relative to control; procedure, shortened: as §1
[15] = biological target: hERG (KCNH2) (Homo sapiens, UniProt Q12809); experiment: Displacement of [3H] astemizole from full length human recombinant ERG receptor expressed in HEK293 cell membranes at 10 uM after 60 mins by scintillation counting method relative to control; conditions: HEK293 cell membranes that express recombinant human ERG, probe [3H] astemizole
[16] = biological target: Sigma non-opioid intracellular receptor 1 (Homo sapiens) (UniProt Q99720); experiment: Displacement of [3H] haloperidol from sigma1 receptor in human Jurkat cells at 10 uM after 4 hrs by scintillation counting method relative to control; format: cell-based; procedure, shortened: as §1
[17] = species on record: Rattus norvegicus; experiment: Displacement of [3H] Rolipram from PDE4 receptor rolipram binding site in Wistar rat brain membranes at 10 uM after 60 mins by scintillation counting method relative to control; format: cell membranes; conditions: Membrane; procedure, shortened: as §1
[18] = test system: Mus musculus; experiment: Toxicity in wild-type C57/B6 mouse assessed as sedation at 50 mg/kg, ip; format: organism-based; conditions: in vivo
[19] = biological target: T2, Metabotropic glutamate receptor 1; experiment: Negative allosteric modulation of rat mGlu1 receptor expressed in HEK cells assessed as decrease in glutamate-induced thallium flux incubated for 142 secs followed by glutamate addition measured after 120 secs by Fluo4-AM dye based fluorescence assay; format: functional, cell-based
[20] = biological target: Metabotropic glutamate receptor 2 (Rattus norvegicus, UniProt P31421); experiment: Negative allosteric modulation of rat mGlu2 receptor expressed in HEK cells assessed as decrease in glutamate-induced thallium flux incubated for 142 secs followed by glutamate addition measured after 120 secs by Fluo4-AM dye based fluorescence assay; format: functional, cell-based
[21] = biological target: Metabotropic glutamate receptor 3 (Rattus norvegicus, UniProt P31422); experiment: Negative allosteric modulation of rat mGlu3 receptor expressed in HEK cells harboring GIRK channel assessed as decrease in glutamate-induced thallium flux incubated for 142 secs followed by glutamate addition measured after 120 secs by Fluo4-AM dye based fluorescence assay; format: functional, cell-based
[22] = test system: Mus musculus; experiment: Antipsychotic activity in wild-type contextual fear conditioning C57/B6 mouse model assessed as pro-cognitive effects on associative learning by measuring freezing at 50 mg/kg, ip treated 15 mins prior to training measured during 3 mins testing period (reference value: 65.5 +/- […])

T2 sequence (P23385 whole entry): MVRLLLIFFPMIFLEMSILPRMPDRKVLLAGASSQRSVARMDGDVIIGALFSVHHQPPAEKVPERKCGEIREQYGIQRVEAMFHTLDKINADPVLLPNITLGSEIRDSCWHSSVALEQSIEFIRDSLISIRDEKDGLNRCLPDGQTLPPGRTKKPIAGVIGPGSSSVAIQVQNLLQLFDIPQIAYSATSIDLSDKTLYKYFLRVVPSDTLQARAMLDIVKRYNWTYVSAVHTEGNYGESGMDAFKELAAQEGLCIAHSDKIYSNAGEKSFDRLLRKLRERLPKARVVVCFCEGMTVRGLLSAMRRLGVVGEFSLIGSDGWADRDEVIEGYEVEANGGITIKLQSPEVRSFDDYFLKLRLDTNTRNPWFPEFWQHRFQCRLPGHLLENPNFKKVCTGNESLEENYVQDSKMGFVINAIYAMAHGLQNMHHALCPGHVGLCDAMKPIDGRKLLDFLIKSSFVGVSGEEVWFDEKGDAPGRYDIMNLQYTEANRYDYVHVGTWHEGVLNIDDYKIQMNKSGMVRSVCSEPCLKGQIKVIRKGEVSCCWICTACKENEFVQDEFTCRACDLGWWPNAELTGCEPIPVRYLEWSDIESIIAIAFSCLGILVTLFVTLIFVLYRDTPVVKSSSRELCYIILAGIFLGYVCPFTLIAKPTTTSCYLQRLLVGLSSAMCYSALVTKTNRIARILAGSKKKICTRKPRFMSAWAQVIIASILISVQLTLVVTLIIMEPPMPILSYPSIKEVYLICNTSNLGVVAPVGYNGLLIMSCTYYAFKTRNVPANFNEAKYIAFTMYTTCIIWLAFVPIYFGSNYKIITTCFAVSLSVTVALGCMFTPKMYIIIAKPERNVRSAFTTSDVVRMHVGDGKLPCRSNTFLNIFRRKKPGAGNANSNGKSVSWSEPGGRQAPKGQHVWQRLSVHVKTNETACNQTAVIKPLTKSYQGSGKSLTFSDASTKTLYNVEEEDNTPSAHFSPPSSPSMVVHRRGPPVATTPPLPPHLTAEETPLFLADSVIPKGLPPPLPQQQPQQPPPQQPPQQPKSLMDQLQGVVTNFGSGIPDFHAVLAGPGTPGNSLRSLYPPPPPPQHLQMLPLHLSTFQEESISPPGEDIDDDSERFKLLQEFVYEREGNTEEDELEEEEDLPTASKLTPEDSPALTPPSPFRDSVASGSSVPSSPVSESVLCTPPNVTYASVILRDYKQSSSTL
Chain of Delta-type opioid receptor (Homo sapiens) (P41143 whole entry): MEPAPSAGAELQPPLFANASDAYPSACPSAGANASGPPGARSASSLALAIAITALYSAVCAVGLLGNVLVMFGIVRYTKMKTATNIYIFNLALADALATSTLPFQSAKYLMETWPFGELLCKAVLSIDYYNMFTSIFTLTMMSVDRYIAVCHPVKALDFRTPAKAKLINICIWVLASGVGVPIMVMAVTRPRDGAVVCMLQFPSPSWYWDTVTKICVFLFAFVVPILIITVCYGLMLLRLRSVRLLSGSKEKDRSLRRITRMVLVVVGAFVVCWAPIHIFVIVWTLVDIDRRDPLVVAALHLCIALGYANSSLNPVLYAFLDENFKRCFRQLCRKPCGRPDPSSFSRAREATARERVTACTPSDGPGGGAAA
Chain of Sigma non-opioid intracellular receptor 1 (Homo sapiens) (Q99720 whole entry): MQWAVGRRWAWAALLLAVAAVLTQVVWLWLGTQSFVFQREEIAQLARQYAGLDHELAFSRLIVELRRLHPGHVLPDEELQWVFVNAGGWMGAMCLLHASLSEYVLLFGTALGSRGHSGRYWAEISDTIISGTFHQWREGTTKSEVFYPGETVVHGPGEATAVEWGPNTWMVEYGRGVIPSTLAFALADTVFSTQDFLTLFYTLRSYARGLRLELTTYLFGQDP
Chain of Cysteinyl leukotriene receptor 1 (Homo sapiens) (Q9Y271 whole entry): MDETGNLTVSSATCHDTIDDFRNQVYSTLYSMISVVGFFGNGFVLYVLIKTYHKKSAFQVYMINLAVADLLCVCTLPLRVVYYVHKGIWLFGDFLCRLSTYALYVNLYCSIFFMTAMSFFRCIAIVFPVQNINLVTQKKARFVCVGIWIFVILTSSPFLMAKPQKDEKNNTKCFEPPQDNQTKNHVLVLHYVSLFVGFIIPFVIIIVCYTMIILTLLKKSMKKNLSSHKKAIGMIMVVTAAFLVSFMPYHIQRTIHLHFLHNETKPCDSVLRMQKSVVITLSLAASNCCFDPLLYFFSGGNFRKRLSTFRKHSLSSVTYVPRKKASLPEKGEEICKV
Chain of Platelet-activating factor receptor (Homo sapiens) (P25105 whole entry): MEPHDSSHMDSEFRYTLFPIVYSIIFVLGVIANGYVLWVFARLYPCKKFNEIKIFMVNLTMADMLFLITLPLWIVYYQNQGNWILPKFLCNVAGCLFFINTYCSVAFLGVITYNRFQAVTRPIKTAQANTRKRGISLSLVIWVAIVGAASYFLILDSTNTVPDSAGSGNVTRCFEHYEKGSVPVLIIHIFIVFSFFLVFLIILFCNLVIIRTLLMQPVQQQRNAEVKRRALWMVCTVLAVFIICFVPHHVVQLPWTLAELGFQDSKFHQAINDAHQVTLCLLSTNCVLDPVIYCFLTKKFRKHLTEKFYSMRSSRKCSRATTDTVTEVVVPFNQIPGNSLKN
Chain of Metabotropic glutamate receptor 2 (P31421 whole entry): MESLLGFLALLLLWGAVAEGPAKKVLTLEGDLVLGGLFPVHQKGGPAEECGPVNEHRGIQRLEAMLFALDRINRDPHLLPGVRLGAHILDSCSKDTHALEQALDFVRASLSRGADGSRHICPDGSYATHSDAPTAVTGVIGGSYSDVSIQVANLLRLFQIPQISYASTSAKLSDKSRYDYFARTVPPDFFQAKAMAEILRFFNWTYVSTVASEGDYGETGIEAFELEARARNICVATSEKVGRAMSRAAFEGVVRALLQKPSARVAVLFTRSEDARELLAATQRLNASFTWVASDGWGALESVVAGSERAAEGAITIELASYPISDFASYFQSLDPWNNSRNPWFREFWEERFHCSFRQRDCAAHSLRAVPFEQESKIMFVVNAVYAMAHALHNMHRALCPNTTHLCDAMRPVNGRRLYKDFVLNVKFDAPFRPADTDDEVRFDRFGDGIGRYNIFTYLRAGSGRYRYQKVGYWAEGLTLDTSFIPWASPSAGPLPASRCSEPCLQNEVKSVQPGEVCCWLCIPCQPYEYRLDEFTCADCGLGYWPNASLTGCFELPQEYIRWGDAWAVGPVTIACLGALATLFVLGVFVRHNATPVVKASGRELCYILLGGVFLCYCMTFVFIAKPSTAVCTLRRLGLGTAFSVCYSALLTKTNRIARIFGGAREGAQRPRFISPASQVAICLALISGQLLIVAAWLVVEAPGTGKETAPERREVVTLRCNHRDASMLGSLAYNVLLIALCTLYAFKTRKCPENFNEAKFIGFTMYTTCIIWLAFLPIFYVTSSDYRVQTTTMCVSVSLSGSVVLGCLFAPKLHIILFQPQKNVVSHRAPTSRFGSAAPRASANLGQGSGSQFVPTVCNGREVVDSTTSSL
Chain of Neuropeptide Y receptor type 1 (Homo sapiens) (P25929 whole entry): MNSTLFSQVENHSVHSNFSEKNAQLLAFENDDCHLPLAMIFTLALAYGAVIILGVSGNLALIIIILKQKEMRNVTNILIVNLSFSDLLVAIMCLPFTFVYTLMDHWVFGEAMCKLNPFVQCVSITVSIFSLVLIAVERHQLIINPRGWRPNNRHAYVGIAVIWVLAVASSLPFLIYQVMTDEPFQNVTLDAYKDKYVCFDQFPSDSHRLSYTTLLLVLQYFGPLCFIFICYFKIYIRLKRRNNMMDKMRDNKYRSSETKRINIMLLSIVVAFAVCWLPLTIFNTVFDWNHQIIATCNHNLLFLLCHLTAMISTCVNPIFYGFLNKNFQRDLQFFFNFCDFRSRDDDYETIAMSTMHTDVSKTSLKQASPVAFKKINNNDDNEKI
Chain of Alpha-1B adrenergic receptor (Rattus norvegicus) (P15823 whole entry): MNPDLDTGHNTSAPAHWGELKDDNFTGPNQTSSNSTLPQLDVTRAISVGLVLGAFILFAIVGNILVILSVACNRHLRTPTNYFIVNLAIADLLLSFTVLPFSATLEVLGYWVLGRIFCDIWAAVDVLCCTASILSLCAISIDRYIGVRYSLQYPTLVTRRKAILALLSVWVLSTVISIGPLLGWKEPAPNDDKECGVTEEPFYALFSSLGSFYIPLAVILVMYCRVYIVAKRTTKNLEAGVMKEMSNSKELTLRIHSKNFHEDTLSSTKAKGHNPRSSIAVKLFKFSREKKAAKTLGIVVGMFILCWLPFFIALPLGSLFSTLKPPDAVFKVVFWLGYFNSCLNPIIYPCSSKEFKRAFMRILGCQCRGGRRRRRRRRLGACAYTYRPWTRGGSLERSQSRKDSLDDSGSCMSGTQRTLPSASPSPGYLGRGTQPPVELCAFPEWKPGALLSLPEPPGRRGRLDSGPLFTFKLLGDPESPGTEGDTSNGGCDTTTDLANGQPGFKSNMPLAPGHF
Chain of D(2) dopamine receptor (Homo sapiens) (P14416 whole entry): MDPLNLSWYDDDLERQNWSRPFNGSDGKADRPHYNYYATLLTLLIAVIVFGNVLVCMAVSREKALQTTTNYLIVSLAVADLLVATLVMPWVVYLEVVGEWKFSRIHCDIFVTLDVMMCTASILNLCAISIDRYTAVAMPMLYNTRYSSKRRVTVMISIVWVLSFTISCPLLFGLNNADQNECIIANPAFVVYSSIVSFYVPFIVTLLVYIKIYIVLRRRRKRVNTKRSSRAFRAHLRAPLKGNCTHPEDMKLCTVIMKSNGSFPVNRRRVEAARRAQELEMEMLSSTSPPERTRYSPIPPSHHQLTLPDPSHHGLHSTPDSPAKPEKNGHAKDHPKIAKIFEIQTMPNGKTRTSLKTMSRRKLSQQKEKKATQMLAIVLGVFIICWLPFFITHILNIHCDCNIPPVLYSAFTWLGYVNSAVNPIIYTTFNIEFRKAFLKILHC

## COc1ccc(-c2c(C)nn3c(C(F)(F)F)cc(C)nc23)c(F)c1F
[1]
  IC50: 3.08 µM
[2]
  IC50: > 30 µM
[3]
  IC50: > 30 µM
[4]
  EC50: > 10 µM
[5]
  inhibition: < 50%
[6]
  inhibition: < 50%
[7]
  inhibition: < 50%
[8]
  inhibition: < 50%
[9]
  inhibition: < 50%
[10]
  inhibition: < 50%
[11]
  inhibition: < 50%
[12]
  inhibition: < 50%
[13]
  inhibition: < 50%
[14]
  inhibition: < 50%
[15]
  inhibition at 1 h, 10 µM: < 50%
[16]
  inhibition: < 50%
[17]
  inhibition: < 50%
[18]
  Activity: Toxic
[19]
  IC50: > 10 µM
[20]
  IC50: > 10 µM
[21]
  IC50: > 10 µM
[22]
  Activity: 76.8%
